Reference: ChEMBL document CHEMBL1134769, “Potent and selective nonpeptide inhibitors of caspases 3 and 7” (J Med Chem, 2001)
Where “and” joins values, the source holds several entries; their conditions need not be identical. Equal values may be shown once. Calls of active or inactive are those of the source. The calls are words filed in the database; no cut-off is given here.

Assays:
Caspase-3 [1] = molecular target: T1, Caspase-3 (Homo sapiens, UniProt P42574); assay: Inhibition of recombinant human caspase-3
T1 sequence (P42574 whole entry): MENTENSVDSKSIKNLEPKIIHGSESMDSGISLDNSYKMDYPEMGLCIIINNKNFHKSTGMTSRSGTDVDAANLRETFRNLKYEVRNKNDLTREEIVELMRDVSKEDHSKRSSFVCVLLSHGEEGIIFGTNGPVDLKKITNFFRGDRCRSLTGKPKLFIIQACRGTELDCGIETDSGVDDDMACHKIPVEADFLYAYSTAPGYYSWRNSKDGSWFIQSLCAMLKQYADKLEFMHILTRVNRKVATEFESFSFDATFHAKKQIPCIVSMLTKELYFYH

Jurkat (Homo sapiens) [2] = assay: In vitro inhibition of Jurkat cell apoptosis at 10 uM of compound
Caspase-3 [3] = molecular target: T1, Caspase-3; assay: In vitro inhibition of Caspase-3 in presence of naive chondrocyte cell cytosol
Method in brief: (§1)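 IC50 against recombinant full-length human caspase 3 (~10 units/assay; 1 unit = 1 pmol AMC/min), with cytosol from uninduced (nonapoptotic) chondrocytes making up 90% of assay volume. Assay buffer was 25 mM K+HEPES pH 7.5, 0.1% CHAPS, 50 mM KCl and 5 mM β-mercaptoethanol, with 10 μM Ac-DEVD-AMC. AMC was read at 30 °C (ex 360/em 460 nm) with 5% final DMSO.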

Caspase-3 [4] = molecular target: T1, Caspase-3; assay: In vitro inhibition of Caspase-3 in presence of uninduced chondrocyte cell cytosol; method in brief: as §1
C20/A4 [5] = assay: In vitro inhibition of Chondrocyte cell line C20/A4 apoptosis at 25 uM of compound; format: functional, Homo sapiens
Method in brief: (§2)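 Immortalized human chondrocyte line C20/A4 seeded at 20 000 cells/well overnight, then exposed 24 h to 4 μg/mL camptothecin with or without compound. Floating and adherent cells combined and lysed 30 min at 4 °C, then clarified at 14000g. Mono- and oligonucleosome DNA fragments measured by cell death ELISA; result expressed as % inhibition of apoptosis.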

C20/A4 [6] = assay: In vitro inhibition of Chondrocyte cell line C20/A4 apoptosis at 10 uM of compound; format: functional, Homo sapiens; method in brief: as §2
Caspase-3 [7] = molecular target: T1, Caspase-3; assay: In vitro inhibition of Caspase-3 in presence of camptothecin induced chondrocyte cell cytosol.
Method in brief: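 IC50 measured in cytosol from camptothecin-treated (apoptotic) chondrocytes at 90% of assay volume. Two conditions: the endogenous caspase 3-like activity alone, or with added recombinant human caspase 3 (~10 units/assay). Buffer was 25 mM K+HEPES pH 7.5, 0.1% CHAPS, 50 mM KCl and 5 mM β-mercaptoethanol, with 10 μM Ac-DEVD-AMC. AMC fluorescence was read at 30 °C (ex 360/em 460 nm) with 5% final DMSO.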

Jurkat (Homo sapiens) [8] = assay: In vitro inhibition of Jurkat cell apoptosis at 50 uM of compound
Caspase-1 = molecular target: T2, Caspase-1 (Homo sapiens, UniProt P29466); assay: Inhibitory activity against caspase-1; settings: read-out: Ki app
T2 sequence (P29466 whole entry): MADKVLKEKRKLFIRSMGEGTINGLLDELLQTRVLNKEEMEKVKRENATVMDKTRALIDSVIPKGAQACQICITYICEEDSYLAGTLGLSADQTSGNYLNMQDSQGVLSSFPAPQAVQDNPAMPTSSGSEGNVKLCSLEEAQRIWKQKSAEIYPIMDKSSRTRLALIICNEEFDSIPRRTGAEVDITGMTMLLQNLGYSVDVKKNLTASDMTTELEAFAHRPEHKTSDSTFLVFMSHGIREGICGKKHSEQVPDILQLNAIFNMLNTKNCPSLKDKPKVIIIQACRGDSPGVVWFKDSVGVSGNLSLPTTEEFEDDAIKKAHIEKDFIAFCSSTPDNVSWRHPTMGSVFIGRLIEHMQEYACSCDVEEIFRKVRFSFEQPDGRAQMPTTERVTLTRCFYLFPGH
Method in brief: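 Recombinant full-length human caspase 1, ~10 units/assay, in 25 mM K+HEPES pH 7.5 with 10% sucrose, 0.1% CHAPS and 5 mM β-mercaptoethanol. Substrate 10 μM Ac-YVAD-AMC. AMC read at 360/460 nm, 30 °C, with 5% final DMSO. Single-dose screen (typically 5–50 μM), followed by IC50 curves for active compounds.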

Caspase-9 = molecular target: T3, Caspase-9 (Homo sapiens, UniProt P55211); assay: Inhibitory activity against Caspase-9; settings: read-out: Ki app
T3 sequence (P55211 whole entry): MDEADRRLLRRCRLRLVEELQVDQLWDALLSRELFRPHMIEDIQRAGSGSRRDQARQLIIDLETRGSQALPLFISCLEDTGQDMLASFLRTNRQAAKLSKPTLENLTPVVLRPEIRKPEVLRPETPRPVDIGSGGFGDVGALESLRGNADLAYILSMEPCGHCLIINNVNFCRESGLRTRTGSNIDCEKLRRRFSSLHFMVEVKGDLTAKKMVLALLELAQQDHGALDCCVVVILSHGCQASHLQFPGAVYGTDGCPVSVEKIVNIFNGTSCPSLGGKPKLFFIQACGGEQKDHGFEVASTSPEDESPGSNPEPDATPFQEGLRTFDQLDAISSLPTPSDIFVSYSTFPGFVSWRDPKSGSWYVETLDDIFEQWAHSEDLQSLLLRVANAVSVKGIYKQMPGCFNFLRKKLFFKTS

Caspase-7 = molecular target: T4, Caspase-7 (Homo sapiens, UniProt P55210); assay: Inhibitory activity against Caspase-7; settings: read-out: Ki app
T4 sequence (P55210 whole entry): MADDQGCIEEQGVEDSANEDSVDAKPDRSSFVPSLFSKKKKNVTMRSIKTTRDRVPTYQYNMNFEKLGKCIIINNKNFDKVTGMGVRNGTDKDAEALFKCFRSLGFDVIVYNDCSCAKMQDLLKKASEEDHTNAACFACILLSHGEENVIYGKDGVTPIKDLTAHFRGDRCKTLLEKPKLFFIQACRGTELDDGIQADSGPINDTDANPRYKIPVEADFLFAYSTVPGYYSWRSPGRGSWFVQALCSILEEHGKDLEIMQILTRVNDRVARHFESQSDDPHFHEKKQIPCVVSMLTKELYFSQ
Method in brief: (§3)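 Recombinant full-length human caspase 3 or 7, ~10 units/assay (1 unit = 1 pmol AMC/min). Substrate 10 μM Ac-DEVD-AMC. AMC fluorescence at 360/460 nm, 30 °C, with 5% final DMSO. Single-dose screen (typically 5–50 μM), then IC50 curves; repeated IC50s had CVs typically <30%.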

Caspase-4 = molecular target: T5, Caspase-4 (Homo sapiens, UniProt P49662); assay: Inhibitory activity against caspase-4; settings: read-out: Ki app
T5 sequence (P49662 whole entry): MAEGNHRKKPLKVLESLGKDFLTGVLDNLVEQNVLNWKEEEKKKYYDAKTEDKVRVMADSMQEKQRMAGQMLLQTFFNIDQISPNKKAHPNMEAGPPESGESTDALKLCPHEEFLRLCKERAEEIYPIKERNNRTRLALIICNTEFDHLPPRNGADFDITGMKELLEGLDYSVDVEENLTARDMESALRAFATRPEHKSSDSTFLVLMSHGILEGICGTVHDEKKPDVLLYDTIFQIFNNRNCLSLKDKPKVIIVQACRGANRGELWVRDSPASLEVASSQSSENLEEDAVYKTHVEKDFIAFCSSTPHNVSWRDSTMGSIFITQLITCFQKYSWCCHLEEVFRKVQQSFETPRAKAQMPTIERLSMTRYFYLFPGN
Method in brief: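 Recombinant full-length human caspase 4, ~10 units/assay, in potassium acetate pH 5.8 with 1 mM EDTA, 10% sucrose, 0.1% CHAPS and 5 mM β-mercaptoethanol. Substrate 100 μM Ac-LEED-AMC. Read at 360/460 nm, 30 °C, 5% final DMSO. Single-dose screen (typically 5–50 μM), then IC50 curves for actives.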

Caspase-3 [9] = molecular target: T1, Caspase-3; assay: Inhibitory activity against caspase-3; settings: read-out: Ki app; method in brief: as §3
Caspase-2 = molecular target: T6, Caspase-2 (Homo sapiens, UniProt P42575); assay: Inhibitory activity against caspase-2; settings: read-out: Ki app
T6 sequence (P42575 whole entry): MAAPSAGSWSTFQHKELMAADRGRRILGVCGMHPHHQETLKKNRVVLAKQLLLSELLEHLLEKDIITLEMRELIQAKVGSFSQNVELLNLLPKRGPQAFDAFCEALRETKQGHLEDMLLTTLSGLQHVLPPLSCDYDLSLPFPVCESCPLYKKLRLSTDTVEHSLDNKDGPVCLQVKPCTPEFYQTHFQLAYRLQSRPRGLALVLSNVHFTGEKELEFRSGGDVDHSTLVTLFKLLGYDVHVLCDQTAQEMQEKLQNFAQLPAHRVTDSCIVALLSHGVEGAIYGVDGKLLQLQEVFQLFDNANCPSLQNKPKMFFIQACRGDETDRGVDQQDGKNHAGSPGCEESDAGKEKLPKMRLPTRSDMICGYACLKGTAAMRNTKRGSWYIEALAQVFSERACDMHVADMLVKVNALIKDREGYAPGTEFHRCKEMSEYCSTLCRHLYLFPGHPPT
Method in brief: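 Recombinant full-length human caspase 2 (~10 units/assay) in 50 mM sodium acetate pH 6.2 with 10% glycerol, 0.25 mM EDTA and 5 mM β-mercaptoethanol. Substrate 25 μM Ac-VDVAD-AMC. Fluorescence at 360/460 nm, 30 °C, final DMSO 5%. Compounds screened at a single dose (typically 5–50 μM), then full IC50 curves where activity was seen.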

Caspase-6 = molecular target: T7, Caspase-6 (Homo sapiens, UniProt P55212); assay: Inhibitory activity against Caspase-6; settings: read-out: Ki app
T7 sequence (P55212 whole entry): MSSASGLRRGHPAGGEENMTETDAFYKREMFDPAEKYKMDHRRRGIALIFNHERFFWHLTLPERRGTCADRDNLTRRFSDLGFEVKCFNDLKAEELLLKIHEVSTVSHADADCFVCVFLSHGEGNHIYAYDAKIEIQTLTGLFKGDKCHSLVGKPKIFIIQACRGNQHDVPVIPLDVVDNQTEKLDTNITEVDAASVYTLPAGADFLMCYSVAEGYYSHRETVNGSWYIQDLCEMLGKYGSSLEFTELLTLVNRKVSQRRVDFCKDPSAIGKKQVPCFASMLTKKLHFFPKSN
Method in brief: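 Recombinant full-length human caspase 6 (~10 units/assay) in 50 mM Tris-HCl pH 7.4 with 0.1% CHAPS, 1.5 mM MgCl2, 1 mM EDTA and 5 mM β-mercaptoethanol. Substrate 10 μM Ac-DEVD-AMC. AMC monitored at 360/460 nm, 30 °C, final DMSO 5%. Single-dose screen (typically 5–50 μM), then IC50 determination.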

Caspase-8 = Caspase-8 (Homo sapiens, UniProt Q14790); assay: Inhibitory activity against Caspase-8; settings: read-out: Ki app
Caspase-8, sequence (Q14790 217-374 limits assumed): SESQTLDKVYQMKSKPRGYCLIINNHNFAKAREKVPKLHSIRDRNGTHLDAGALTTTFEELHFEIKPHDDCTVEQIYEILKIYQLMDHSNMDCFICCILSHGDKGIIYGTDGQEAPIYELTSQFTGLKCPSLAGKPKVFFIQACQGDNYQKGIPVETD
Caspase-8, sequence (Q14790 385-479 limits assumed): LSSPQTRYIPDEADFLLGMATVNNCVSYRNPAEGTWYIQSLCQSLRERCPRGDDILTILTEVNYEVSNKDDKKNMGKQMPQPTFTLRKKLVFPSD
Method in brief: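 Recombinant full-length human caspase 8, ~10 units/assay, in Na+MOPS pH 7.5 with 10% glycerol, 0.25 mM EDTA and 5 mM β-mercaptoethanol. Substrate 10 μM Ac-IETD-AMC. Fluorescence at 360/460 nm, 30 °C, 5% final DMSO. Compounds screened at a single dose (typically 5–50 μM), then full IC50 curves for actives.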

C20/A4 [10] = assay: In vitro inhibition of Chondrocyte cell line C20/A4 apoptosis at 10 uM of compound; Not active; format: functional, cell-based; settings: Homo sapiens; method in brief: as §2
C20/A4 [11] = assay: In vitro inhibition of Chondrocyte cell line C20/A4 apoptosis at 25 uM of compound; Not active; format: functional, cell-based; settings: Homo sapiens; method in brief: as §2

Row | SMILES | IC50 (Caspase-3 [1]) | Inhibition (Jurkat (Homo sapiens) [2]) [%] | Inhibition (C20/A4 [5]) [%] | Inhibition (C20/A4 [6]) [%] | Inhibition (Jurkat (Homo sapiens) [8]) [%] | Ki (Caspase-1) [µM] | Ki (Caspase-9) [µM] | Ki (Caspase-7) [µM] | Ki (Caspase-4) [µM] | Ki (Caspase-3 [9]) [µM] | Ki (Caspase-2) [µM] | Ki (Caspase-6) [µM] | Ki (Caspase-8) [µM] | further results
1 | CN1C(=O)C(=O)c2cc(C(=O)O)ccc21 | > 50 µM |  |  |  |  |  |  |  |  |  |  |  |  | 
2 | CN1C(=O)C(=O)c2cc(S(=O)(=O)N3CCC[C@H]3COc3ccccc3)ccc21 | 30 µM and 47 µM | 41 | 85 | 48 | 92 |  |  |  |  |  |  |  |  | IC50 (Caspase-3 [3]): 7.5 µM; IC50 (Caspase-3 [4]): 7.5 µM; IC50 (Caspase-3 [7]): 0.84 µM
3 | CN1C(=O)C(=O)c2cc([N+](=O)[O-])ccc21 | 1 µM |  |  |  |  | 12 | 7.2 | 0.29 | 4 | 0.5 | > 50 | 1.7 | > 50 | 
4 | O=C1C(=O)N(Cc2ccccc2)c2ccc([N+](=O)[O-])cc21 | 0.25 µM |  |  |  |  | 18 | 5 | 0.17 | 5 | 0.13 | > 25 | 1 | 31 | 
5 | C=CCN1C(=O)C(=O)c2cc(S(=O)(=O)N3CCC[C@H]3COc3ccccc3)ccc21 |  | 60 | 95 | 71 | 89 |  |  |  |  |  |  |  |  | 
6 | COC[C@H]1CCCN1S(=O)(=O)c1ccc2c(c1)C(=O)C(=O)N2 | 18 µM | 15 |  |  | 22 |  |  |  |  |  |  |  |  | NA (C20/A4 [10]): inactive; NA (C20/A4 [11]): inactive
7 | O=C1C(=O)N(Cc2ccncc2)c2ccc(S(=O)(=O)N3CCC[C@H]3COc3ccccc3)cc21 |  |  | 89 | 64 |  |  |  |  |  |  |  |  |  | 
8 | CN1C(=O)C(=O)c2ccccc21 | > 50 µM |  |  |  |  |  |  |  |  |  |  |  |  | 
9 | O=C1Nc2ccc(S(=O)(=O)N3CCCC3)cc2C1=O | 2.8 µM |  |  |  |  | 9 | 12 | 3 | > 50 | 1.4 | > 50 | > 50 | > 50 | 
10 | O=C1Nc2ccc(S(=O)(=O)N3CCCC3C(=O)Nc3ccccc3)cc2C1=O (centres undefined) | 0.14 µM |  |  |  |  |  |  |  |  |  |  |  |  | 
